Experimental findings from ChEMBL document CHEMBL1833966, “Synthesis and evaluation of quinazolin-4-ones as hypoxia-inducible factor-1α inhibitors” (Bioorg Med Chem Lett, 2011) are described below.

The structures appear in SMILES notation. The source made the active and inactive calls. The rule behind the calls is not given here.

The first test deals with T1, Hypoxia-inducible factor 1-alpha (Homo sapiens, UniProt Q16665). Nature of the test: Inhibition of hypoxia-induced HIF1alpha activation in human ME180 cells by HRE3-Bla-[…] reporter gene assay. The test is classed as cell-based, ME-180. The settings on record: me-180. The essentials: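 HRE-bla ME-180 reporter cells, 2500 per well, given compound by pin transfer (261-fold dilution), then held 17 h at 37 °C under 1% oxygen. LiveBLAzer B/G FRET β-lactamase substrate added, 2.5 h at room temperature; fluorescence read at 405 nm excitation, 460 and 530 nm emission. IC50 is the mean of three independent experiments.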
In general terms: Reporter assays use an easily measured gene product as a stand-in for the process of interest.
Target sequence in this assay (Q16665 whole entry): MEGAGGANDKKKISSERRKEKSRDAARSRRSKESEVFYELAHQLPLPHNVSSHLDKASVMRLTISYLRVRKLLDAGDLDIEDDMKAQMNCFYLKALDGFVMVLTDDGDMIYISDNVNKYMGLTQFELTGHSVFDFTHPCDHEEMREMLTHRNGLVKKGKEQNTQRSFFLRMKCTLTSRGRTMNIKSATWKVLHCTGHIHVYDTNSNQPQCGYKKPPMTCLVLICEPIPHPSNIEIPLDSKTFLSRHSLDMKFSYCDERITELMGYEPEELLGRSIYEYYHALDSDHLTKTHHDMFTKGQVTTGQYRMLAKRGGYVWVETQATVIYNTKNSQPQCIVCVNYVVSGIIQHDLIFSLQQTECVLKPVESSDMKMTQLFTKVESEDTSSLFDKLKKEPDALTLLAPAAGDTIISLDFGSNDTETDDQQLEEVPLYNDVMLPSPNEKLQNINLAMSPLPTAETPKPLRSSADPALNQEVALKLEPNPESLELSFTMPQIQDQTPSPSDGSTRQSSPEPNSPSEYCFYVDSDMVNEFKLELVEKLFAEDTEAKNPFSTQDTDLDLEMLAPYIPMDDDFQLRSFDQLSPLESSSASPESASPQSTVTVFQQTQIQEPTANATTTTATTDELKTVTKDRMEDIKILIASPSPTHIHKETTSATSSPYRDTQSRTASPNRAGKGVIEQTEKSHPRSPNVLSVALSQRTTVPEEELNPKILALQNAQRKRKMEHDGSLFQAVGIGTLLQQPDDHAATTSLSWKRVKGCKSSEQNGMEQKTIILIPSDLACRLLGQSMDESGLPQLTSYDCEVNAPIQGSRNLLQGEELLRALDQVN
As to `CCOc1ccccc1-n1c(CN2CCN(C(=O)c3ccco3)CC2)nc2cccc(OC)c2c1=O`, the concentration for half-maximal inhibition (IC50) result is listed as “Not Active”.

Regarding `O=C(c1ccco1)N1CCN(Cc2nc3ccccc3c(=O)n2-c2ccccc2C(F)(F)F)CC1`, the IC50 result is “Not Active”.

For the molecule `CCOc1ccccc1-n1c(CN2CCN(C(=O)c3ccco3)CC2)nc2cc(OC)c(OC)cc2c1=O`, the IC50 entry is recorded as “Not Active”.

For the molecule `O=C(c1ccco1)N1CCN(Cc2nc3ccccc3c(=O)n2-c2ccccc2Oc2ccccc2)CC1`, the IC50 entry is “Not Active”.

In the case of `CCOc1ccccc1-n1c(CN2CCN(C(=O)c3ccco3)CC2)nc2ccc(I)cc2c1=O`, the IC50 result was “Not Active”.

Consider `O=C(c1ccco1)N1CCN(Cc2nc3ccccc3c(=O)n2-c2ccc(F)cc2)CC1`, for which the IC50 result is reported as “Not Active”.

In the case of `O=C(c1ccco1)N1CCN(Cc2nc3ccccc3c(=O)n2-c2ccccc2[N+](=O)[O-])CC1`, the IC50 result is recorded as “Not Active”.

With `Cc1ccccc1-n1c(CN2CCN(C(=O)c3ccco3)CC2)nc2ccccc2c1=O`, the IC50 entry is “Not Active”.

Regarding `O=C(c1ccco1)N1CCN(Cc2nc3ccccc3c(=O)n2-c2ccccc2OCc2ccccc2)CC1`, the IC50 result is listed as “Not Active”.

Consider `O=C(c1ccco1)N1CCN(Cc2nc3ccccc3c(=O)n2-c2ccccc2Cl)CC1`, for which the IC50 result was “Not Active”.

In the case of `CCOc1ccccc1-n1c(CN2CCCCC2)nc2ccccc2c1=O`, the IC50 entry is reported as “Not Active”.

Consider `O=C(c1ccco1)N1CCN(Cc2nc3ccccc3c(=O)n2-c2ccccc2)CC1`, for which the IC50 entry is reported as “Not Active”.

Turning to `CC(C)(C)c1ccccc1-n1c(CN2CCN(C(=O)c3ccco3)CC2)nc2ccccc2c1=O`, the IC50 result is on record as “Not Active”.

Take `O=C(c1ccco1)N1CCN(Cc2nc3ccccc3c(=O)n2-c2ccccc2F)CC1`: the IC50 result is reported as “Not Active”.

For the molecule `COc1ccc(-n2c(CN3CCNCC3)nc3ccccc3c2=O)cc1`, the IC50 result was “Not Active”.

The same test, now with this note: read-out: IC50.
As to `CCOc1ccccc1-n1c(CN2CCN(C(C)=O)CC2)nc2ccccc2c1=O`, the IC50 stood at 0.47 µM.

In the case of `COc1ccccc1-n1c(CN2CCN(C(=O)c3ccco3)CC2)nc2ccccc2c1=O`, the IC50 came to 3.3 µM.

On to `CCOc1ccccc1-n1c(CN2CCN(C)CC2)nc2ccccc2c1=O`, for which the IC50 is 0.81 µM.

With `CCOc1ccccc1-n1c(CN2CCN(C(=O)c3ccccc3)CC2)nc2ccccc2c1=O`, the IC50 was found to be 1.7 µM.

`CCOc1ccccc1-n1c(CC2CCN(C(=O)c3ccco3)CC2)nc2ccccc2c1=O`: the IC50 was found to be 27.6 µM.

Regarding `CCNc1ccccc1-n1c(CN2CCNCC2)nc2ccccc2c1=O`, the IC50 is 4.1 µM.

For `CCOC(=O)N1CCN(Cc2nc3ccccc3c(=O)n2-c2ccccc2OCC)CC1`, the IC50 amounted to 9.4 µM.

For the molecule `CCOc1ccccc1-n1c(CN2CCN(C(=O)c3ccco3)CC2)nc2cccc(C)c2c1=O`, the IC50 stood at 1.2 µM.

`COc1ccc([N+](=O)[O-])cc1-n1c(CN2CCNCC2)nc2ccccc2c1=O`: the IC50 is 4.2 µM.

As to `CC(C)COc1ccccc1-n1c(CN2CCNCC2)nc2ccccc2c1=O`, the IC50 was 6.2 µM.

Turning to `CCOc1ccccc1-n1c(CN2CCCNCC2)nc2ccccc2c1=O`, the IC50 is 0.16 µM.

Take `CCSc1ccccc1-n1c(CN2CCNCC2)nc2ccccc2c1=O`: the IC50 was determined as 3.5 µM.

For `O=c1c2ccccc2nc(CN2CCNCC2)n1-c1ccccc1OCc1ccccc1`, the IC50 was determined as 22.9 µM.

For `COc1ccc(C(F)(F)F)cc1-n1c(CN2CCNCC2)nc2ccccc2c1=O`, the IC50 came out at 0.2 µM.

`CCOc1ccccc1-n1c(CN2CCOCC2)nc2ccccc2c1=O`: the IC50 came to 27.6 µM.

On to `CCOc1ccccc1-n1c(CN2CCNCC2)nc2ccccc2c1=O`, for which the IC50 came out at 0.09 µM.

Turning to `CCOc1ccccc1-n1c(CN2CCN(Cc3ccccc3)CC2)nc2ccccc2c1=O`, the IC50 was determined as 27.5 µM.

In the case of `CCOc1ccccc1-n1c(CN2CCN(C(=O)c3ccco3)CC2)nc2ccccc2c1=O`, the IC50 stood at 0.43 µM.

The next test deals with ME-180. Description: Inhibition of hypoxia-induced HIF1alpha protein accumulation in human HRE-bla-ME180 cells at 1 uM after 17 hrs by Western blot analysis. The test is classed as functional, cell-based.
Settings: not given
The method, boiled down: (§1)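 HRE-bla ME-180 cells, 1 × 10^6 per well, cultured 6 h, then exposed 17 h to compound in DMSO at 1% oxygen; DMSO under normal atmosphere as negative control. Lysis on ice with protease inhibitor, centrifugation, 25 ug protein on 10% Tris-Glycine SDS-PAGE, PVDF transfer. Blotted with anti-HIF-1α (1:250), β-actin (1:5000) loading control, HRP secondary, luminol detection.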
On the technique in general: Immunoblotting shows a protein as a band on a membrane.
Regarding `CCOc1ccccc1-n1c(CN2CCOCC2)nc2ccccc2c1=O`, the inhibition result is “inactive”.

With `CCOc1ccccc1-n1c(CN2CCNCC2)nc2ccccc2c1=O`, the inhibition result is “Active”.

The test system of a further test is ME-180. Description: Inhibition of hypoxia-induced HIF1alpha protein accumulation in human HRE-bla-ME180 cells at 10 uM after 17 hrs by Western blot analysis. The class given is functional, cell-based.
Settings: not given
The method, boiled down:
as §1
With `CCOc1ccccc1-n1c(CN2CCOCC2)nc2ccccc2c1=O`, the inhibition result was “Active”.

Another test concerns the target T1, Hypoxia-inducible factor 1-alpha. Description: Ratio of NCGC00056044 IC50 to compound IC50 for hypoxia-induced HIF1alpha activation in human ME180 cells by HRE3-Bla-[…] reporter gene assay. The class given is cell-based. The settings on record: ME-180.
Target sequence in this assay (Q16665 whole entry, looked up): as the sequence (Q16665 whole entry) above
Take `CCOc1ccccc1-n1c(CN2CCNCC2)nc2ccccc2c1=O`: the Ratio IC50 was 5.

The term IC50 denotes the concentration that gives 50% inhibition.
